{
  "source": "paper PMC9798170",
  "about": "(International Journal for Parasitology: Drugs and Drug …, 2022)",
  "key": {"[1]": {"system": "succinate-cytochrome c (complex II-III activities)", "assay": "Counter assay succinate-cytochrome c activity, bovine heart mitochondria", "type": "biochemical", "conditions": "read-out: IC50 of the sample against succinate-cytochrome c (complex II-III)", "outline": "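Run as the NADH assay (phosphate buffer pH 7.4, 2 mM KCN) but with 100 µM cytochrome c and 25 µg/mL bovine heart mitochondria. Reaction started with 10 mM succinate, and cytochrome c reduction read at 550 nm, in quadruplicate. Test compound was serially diluted from 100 to 0.003 µM. DMSO was the 0% inhibition control and 5 µM ascochlorin the 100% inhibition control.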"}, "P. falciparum": {"system": "P. falciparum", "conditions": "P. falciparum growth; ref Widyawaruyanti et al., 2007; cited from earlier work"}, "recombinant PfMQO": {"biological_target": "T1, recombinant PfMQO (Plasmodium falciparum, UniProt C6KT09)", "T1 sequence (C6KT09 1-521)": "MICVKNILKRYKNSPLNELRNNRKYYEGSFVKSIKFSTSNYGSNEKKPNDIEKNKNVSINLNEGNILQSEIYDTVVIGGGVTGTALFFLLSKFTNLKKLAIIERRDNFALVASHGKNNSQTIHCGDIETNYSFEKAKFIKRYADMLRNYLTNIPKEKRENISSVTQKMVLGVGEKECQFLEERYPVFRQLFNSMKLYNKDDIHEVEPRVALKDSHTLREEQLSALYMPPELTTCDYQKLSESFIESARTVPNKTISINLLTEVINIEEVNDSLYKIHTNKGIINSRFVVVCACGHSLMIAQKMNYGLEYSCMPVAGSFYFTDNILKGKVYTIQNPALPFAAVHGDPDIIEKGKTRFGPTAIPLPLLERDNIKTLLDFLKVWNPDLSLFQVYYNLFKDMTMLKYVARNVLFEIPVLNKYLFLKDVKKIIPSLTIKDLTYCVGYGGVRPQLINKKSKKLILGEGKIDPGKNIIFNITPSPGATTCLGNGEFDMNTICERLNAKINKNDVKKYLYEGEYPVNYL", "assay": "Recombinant PfMQO activity inhibition assay", "type": "biochemical", "conditions": "recombinant PfMQO membrane fraction", "outline": "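PfMQO membrane fraction (3 µg/mL) was used in 50 mM HEPES-KOH pH 7.0 with 1 mM KCN, 25 µM decylubiquinone and 120 µM DCIP. Background was read for 5 min at 600 nm and 37 °C, then malate (400 mM stock) was added and activity recorded for 10 min. DMSO wells served as 0% and no-malate wells as 100%. Runs were in triplicate over test compound 0.001–100 µM, with four-parameter nonlinear fit.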"}, "[2]": {"system": "NADH-cytochrome c (complex I-III activities)", "assay": "Counter assay NADH-cytochrome c activity, bovine heart mitochondria", "type": "biochemical", "conditions": "read-out: IC50 of the sample against succinate-cytochrome c (complex I-III)"}, "P. falciparum 3D7 strain": {"system": "P. falciparum 3D7 strain", "conditions": "ref Hidayati et al., 2020; cited from earlier work"}, "[3]": {"system": "Plasmodium falciparum 3D7", "assay": "In vitro antimalarial assay", "type": "cell-based", "conditions": "P. falciparum 3D7, 48 h, microscopic assay; listed as Chloroquine diphosphate", "outline": "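Test compound stock was 10 mg/mL in DMSO, diluted in RPMI-1640 to final 0.01–100 µg/mL. It was added to culture at ~1% parasitemia and 5% haematocrit in human O+ RBCs with 10% serum, then incubated 48 h at 37 °C. Parasitemia was counted per 1000 RBCs on 10% Giemsa smears. Inhibition was taken relative to the negative control, and IC50 came from a four-parameter logistic fit.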"}, "[4]": {"system": "synchronized P. falciparum 3D7 strain", "assay": "Impairment of P. falciparum intraerythrocytic stage development", "type": "cell-based, Plasmodium falciparum", "conditions": "tested at IC50 concentration", "outline": "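Parasites were sorbitol-synchronized (5% w/v) and set at 0.3% parasitemia in human O+ RBCs in RPMI-1640 with 10% human serum at 37 °C. Sampling was at 0, 24 and 48 h. Giemsa-stained thin smears were scored for stage by light microscopy at 1000×. Each concentration was run in duplicate on the same plate.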"}, "[5]": {"system": "Plasmodium falciparum 3D7", "assay": "Isobologram analysis, fixed-ratio combinations", "type": "cell-based", "conditions": "fixed ratios 4:1, 3:2, 2:3, 1:4; 72 h", "outline": "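Test compound was combined with atovaquone or chloroquine at fixed ratios 4:1, 3:2, 2:3 and 1:4, with 5:0 and 0:5 for single agents, in serial dilution. Synchronized rings at 0.3% parasitemia were incubated 72 h at 37 °C under 90% N2/5% CO2/5% O2, then read by PfLDH/diaphorase. IC50 was determined per mixture, and FIC = IC50 in mixture / IC50 alone.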"}},
  "note": "“Also recorded” adds a separate entry of the source.",
  "data": [
    {"compound": "Cc1c(-c2ccc(-c3ccccc3F)cc2)nc2ccc(F)cc2c1C(=O)O", "note": "[Brequinar]", "values": [
      {"measurement": "IC50", "setting": "[1]", "value": "22900 ± 1460", "unit": "nM"}
    ]},
    {"compound": "Heteroflavanone C", "values": [
      {"measurement": "IC50", "setting": "P. falciparum", "value": 1, "unit": "nM"}
    ]},
    {"compound": "CC(C)=CCC/C(C)=C/CC/C(C)=C/Cc1c(O)c2ccccc2oc1=O", "note": "[Ferulenol]", "values": [
      {"measurement": "IC50", "setting": "recombinant PfMQO", "value": "0.06 ± 0.01", "unit": "µg/mL"},
      {"measurement": "IC50", "setting": "recombinant PfMQO; listed as ferulenol", "value": 170, "unit": "nM"},
      {"measurement": "IC50", "setting": "[2]", "value": "280 ± 80", "unit": "nM"},
      {"measurement": "IC50", "setting": "[1]", "value": "170 ± 10", "unit": "nM"}
    ]},
    {"compound": "CC(C)=CCCC1(C)C=Cc2c(CCC(=O)c3ccc(O)cc3O)ccc(O)c2O1", "note": "(stereo not drawn) [1-(2,4-dihydroxyphenyl)-3-(8-hydroxy-2-methyl-2-(4-methyl-3-pentenyl)-2H-1-benzopyran-5-yl]-1-propanone]", "values": [
      {"measurement": "IC50", "setting": "P. falciparum 3D7 strain", "value": 1050, "unit": "nM"}
    ]},
    {"compound": "CC(/C=C/[C@@]1(C)[C@H](C)CCC(=O)[C@@H]1C)=C\\Cc1c(O)c(Cl)c(C)c(C=O)c1O", "note": "[Ascochlorin]", "values": [
      {"measurement": "IC50", "setting": "[2]", "value": 10, "unit": "nM"},
      {"measurement": "IC50", "setting": "[1]", "value": 10, "unit": "nM"}
    ]},
    {"compound": "CCN(CC)CCCC(C)Nc1ccnc2cc(Cl)ccc12", "note": "(stereo not drawn) [Chloroquine]", "values": [
      {"measurement": "IC50", "setting": "[3]", "value": 0.004, "unit": "µg/mL"},
      {"measurement": "stage development after 24 h of incubation", "setting": "[4]; 24 h", "value": "ring stage was still dominant"},
      {"measurement": "stage development after 48 h of incubation", "setting": "[4]; 48 h", "value": "accumulation of trophozoite"},
      {"measurement": "interaction in combination with atovaquone (isobologram)", "setting": "[5]", "value": "antagonistic interactions; also recorded: antagonism"}
    ]},
    {"compound": "C=C(C)[C@H]1Cc2c(ccc3c2O[C@@H]2COc4cc(OC)c(OC)cc4[C@@H]2C3=O)O1", "note": "[Rotenone]", "values": [
      {"measurement": "IC50", "setting": "[2]", "value": 10, "unit": "nM"},
      {"measurement": "IC50", "setting": "[1]", "value": "1860 ± 110", "unit": "nM"}
    ]}
  ]
}
